Assay results published in ChEMBL document CHEMBL2407049, “Cyclopeptide alkaloids: stereochemistry and synthesis of the precursors of discarines C and D and myrianthine A” (2013).

Key:
Candida dubliniensis = test: Antifungal activity against Candida dubliniensis SM 26 clinical isolate assessed as concentration required to inhibit fungal growth after 24 hrs by TLC assay; assay type: functional
How it was run: (§1)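 Direct TLC bioautography: compound amounts from 50 to 1.56 μg applied to precoated TLC plates, overlaid with Mueller Hinton or Sabouraud agar inoculated with microorganism suspension (10⁵ cfu mL⁻¹). Plates incubated 24 h at 37 °C, then stained with aqueous 2,3,5-triphenyltetrazolium chloride (1 mg mL⁻¹). The lowest amount giving an inhibition zone was recorded; <50 μg counted active. Triplicate.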

Candida tropicalis = test: Antifungal activity against Candida tropicalis ATCC 750 assessed as concentration required to inhibit fungal growth after 24 hrs by TLC assay; assay type: functional; how it was run: as §1
Cryptococcus neoformans = test: Antifungal activity against Cryptococcus neoformans ATCC 28952 assessed as concentration required to inhibit fungal growth after 24 hrs by TLC assay; assay type: functional; how it was run: as §1
Candida albicans = test: Antifungal activity against Candida albicans ATCC 10231 assessed as concentration required to inhibit fungal growth after 24 hrs by TLC assay; assay type: functional; how it was run: as §1
Saccharomyces cerevisiae = test: Antifungal activity against Saccharomyces cerevisiae ATCC 2601 assessed as concentration required to inhibit fungal growth after 24 hrs by TLC assay; assay type: functional; how it was run: as §1
Staphylococcus aureus = test: Antibacterial activity against Staphylococcus aureus ATCC 6538p assessed as concentration required to inhibit bacterial growth after 24 hrs by TLC assay; assay type: functional; how it was run: as §1
Kocuria rhizophila = test: Antibacterial activity against Micrococcus luteus ATCC 9341 assessed as concentration required to inhibit bacterial growth after 24 hrs by TLC assay; assay type: functional; how it was run: as §1
[1] = Antibacterial activity against Salmonella Setubal ATCC 19196 assessed as concentration required to inhibit bacterial growth after 24 hrs by TLC assay; assay type: functional, Salmonella enterica subsp. enterica serovar Setubal; how it was run: as §1
[2] = test system: Staphylococcus epidermidis; test: Antibacterial activity against Staphylococcus epidermidis ATCC 12228 assessed as concentration required to inhibit bacterial growth after 24 hrs by TLC assay; assay type: functional; how it was run: as §1
Escherichia coli = test: Antibacterial activity against Escherichia coli ATCC 11103 assessed as concentration required to inhibit bacterial growth after 24 hrs by TLC assay; assay type: functional; how it was run: as §1
Klebsiella pneumoniae = test: Antibacterial activity against Klebsiella pneumoniae ATCC 10031 assessed as concentration required to inhibit bacterial growth after 24 hrs by TLC assay; assay type: functional; how it was run: as §1

Compound	Activity (Candida dubliniensis) [µg]	Activity (Candida tropicalis) [µg]	Activity (Cryptococcus neoformans) [µg]	Activity (Candida albicans) [µg]	Activity (Saccharomyces cerevisiae) [µg]	Activity (Staphylococcus aureus) [µg]	Activity (Kocuria rhizophila) [µg]	Activity [1] [µg]	Activity [2] [µg]	Activity (Escherichia coli) [µg]	Activity (Klebsiella pneumoniae) [µg]
COC(=O)[C@H](CC(C)C)NC(=O)[C@H](NC(=O)[C@H](CC(C)C)N(C)C)[C@H](Oc1ccc(C=O)cc1)c1ccccc1 (mixture of isomers)	<50	<50	<50	<50	<50	<50	<50	<50	<50	<50	<50
COC(=O)[C@H](CC(C)C)NC(=O)[C@H]([C@@H](Oc1ccc(C=O)cc1)c1ccccc1)N1CN(C)[C@@H](CC(C)C)C1=O (mixture of isomers)	<50	<50	<50	<50	<50	<50	<50	<50	<50	<50	<50
COC(=O)[C@H](Cc1ccccc1)NC(=O)[C@@H]([C@H](Oc1ccc(C=O)cc1)c1ccccc1)N1CN(C)[C@@H](CC(C)C)C1=O (mixture of isomers)	<50	<50	<50	<50	<50	<50	<50	<50	<50	<50	<50
COC(=O)[C@H](Cc1ccccc1)NC(=O)[C@@H]([C@@H](O)c1ccccc1)N1CN(C)[C@@H](CC(C)C)C1=O (mixture of isomers)	<50	<50	<50	<50	<50	<50	<50	12.5	6.2	3.1	6.2
CC(C)C[C@@H]1NC(=O)[C@@H](NC(=O)[C@H](CC(C)C)N(C)C)[C@H](c2ccccc2)Oc2ccc(cc2)/C=C\NC1=O (mixture of isomers)	>50	>50	>50	>50	>50	>50	>50	>50	>50	>50	>50
CC[C@H](C)[C@H](NC(=O)[C@@H]([C@H](Oc1ccc(C=O)cc1)c1ccccc1)N1CN(C)[C@@H](CC(C)C)C1=O)C(=O)OC (mixture of isomers)	<50	<50	<50	<50	<50	<50	<50	<50	<50	<50	<50
COC(=O)[C@H](CC(C)C)NC(=O)[C@@H]([C@H](Oc1ccc(C=O)cc1)c1ccccc1)N1CN(C)[C@@H](CC(C)C)C1=O (mixture of isomers)	<50	<50	<50	<50	<50	<50	<50	<50	<50	<50	<50
CC[C@H](C)[C@H](NC(=O)[C@H](NC(=O)[C@@H](N)CC(C)C)[C@@H](O)c1ccccc1)C(=O)OC	<50	<50	<50	<50	<50	<50	<50	<50	<50	<50	<50
COC(=O)[C@H](CC(C)C)NC(=O)[C@@H]([C@@H](O)c1ccccc1)N1CN(C)[C@@H](CC(C)C)C1=O (mixture of isomers)	<50	<50	<50	<50	<50	<50	<50	<50	<50	<50	<50
CC[C@H](C)[C@H](NC(=O)[C@@H]([C@@H](O)c1ccccc1)N1CN(C)[C@@H](CC(C)C)C1=O)C(=O)OC (mixture of isomers)	<50	<50	<50	<50	<50	<50	<50	<50	<50	<50	<50
CC[C@H](C)[C@H](NC(=O)[C@H]([C@@H](Oc1ccc(C=O)cc1)c1ccccc1)N1CN(C)[C@@H](CC(C)C)C1=O)C(=O)OC (mixture of isomers)	<50	<50	<50	<50	<50	<50	<50	<50	<50	<50	<50
CC[C@H](C)[C@@H]1NC(=O)[C@@H](NC(=O)[C@H](CC(C)C)N(C)C)[C@H](c2ccccc2)Oc2ccc(cc2)/C=C\NC1=O (mixture of isomers)	>50	>50	>50	>50	>50	>50	>50	>50	>50	>50	>50
COC(=O)[C@H](CC(C)C)NC(=O)[C@H](NC(=O)[C@@H](N)CC(C)C)[C@@H](O)c1ccccc1	<50	<50	<50	<50	<50	<50	<50	<50	<50	<50	<50
CC[C@H](C)[C@H](NC(=O)[C@H](NC(=O)[C@H](CC(C)C)N(C)C)[C@@H](O)c1ccccc1)C(=O)OC (mixture of isomers)	<50	<50	<50	<50	<50	<50	<50	<50	<50	<50	<50
COC(=O)[C@H](Cc1ccccc1)NC(=O)[C@H]([C@H](O)c1ccccc1)N1CN(C)[C@@H](CC(C)C)C1=O	<50	<50	<50	<50	<50	<50	<50	25	50	>50	50
COC(=O)[C@H](Cc1ccccc1)NC(=O)[C@H](NC(=O)[C@H](CC(C)C)NC(=O)OCc1ccccc1)[C@@H](O)c1ccccc1 (mixture of isomers)	<50	<50	<50	<50	<50	<50	<50	<50	<50	<50	<50
CC[C@H](C)[C@H](NC(=O)[C@H](NC(=O)[C@H](CC(C)C)NC(=O)OCc1ccccc1)[C@@H](O)c1ccccc1)C(=O)OC (mixture of isomers)	<50	<50	<50	<50	<50	<50	<50	<50	<50	<50	<50
COC(=O)[C@H](Cc1ccccc1)NC(=O)[C@H]([C@@H](Oc1ccc(C=O)cc1)c1ccccc1)N1CN(C)[C@@H](CC(C)C)C1=O (mixture of isomers)	<50	<50	<50	<50	<50	<50	<50	<50	<50	<50	<50
